In article PMC10732652 (Virulence, 2023):
Entries after “also recorded” stand apart in the source; their conditions may differ.

Key:
aminopeptidase ApdS = details: S. suis; cited from earlier work
PepO [1] = experiment: 500 nM of PepO in PBS; details: S. suis, 37°C, up to 3 hours
ScpC protease [2] = details: S. pyogenes; cited from earlier work
PepO [3] = experiment: Cleavage of cathelicidins by recombinant PepO; type: in vitro ADME, Streptococcus suis; details: 20 μM peptide, 500 nM PepO, PBS, 37°C, 3 hours; SDS-PAGE
Procedure, shortened: (§1)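 Enzyme: His-tagged PepO (aa 29–663) or its Glu513→Ala variant, expressed from pET22b in E. coli BL21(DE3) with 0.5 mM IPTG at 16°C for 12 h. Purified by Ni-Sepharose and exchanged into PBS. Substrates were synthetic LL-37 or mCRAMP (>95% purity). Uncleaved peptide served as control. Products were analysed by SDS-PAGE or MALDI-TOF/TOF MS.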

S. suis ΔpepO = experiment: Live/Dead staining; type: cell-based, Streptococcus suis; details: 1 × 10^5 CFU/ml, 2 μM, 1 hour, CLSM
Procedure, shortened: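 S. suis serotype 2 strain 05ZYH33 ΔpepO mutant, grown in TSB at 37°C/5% CO2; fresh culture washed twice, diluted to 1 × 10^5 CFU/ml. Exposed 1 h to 2 μM cathelicidin peptides, their PepO digests (20 μM peptide + 500 nM His-tagged PepO, PBS, 37°C, 3 h) or truncated fragments. BacLight stained, washed after 15 min, confocal imaging: SYTO9 480/500 nm, PI 490/635 nm.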

Mouse neutrophils = experiment: Neutrophil chemotaxis assay; type: cell-based; details: 1 μM in bottom chamber, 5 × 10^5 cells, 40 minutes, 37°C
Procedure, shortened: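 Bone-marrow neutrophils from C57BL/6 mice, purified on Histopaque-1119/1077 gradients, CellTracker Green-labelled, 1 × 10^7 cells/ml in RPMI-1640. 5 × 10^5 cells placed in Transwell inserts; 1 μM peptides, PepO digests or fragments in lower chamber; 5 μM fMLP as positive control. 40 min at 37°C, migrated cells counted by fluorescence microscopy. CI = cells migrating toward stimulus ÷ toward medium.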

[4] = tested on: Mouse peritoneal macrophages; experiment: Lysosome formation analysis; type: cell-based; details: 2 μM, 37°C, 4 hours, 5 × 10^4 cells, CLSM
Procedure, shortened: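 Macrophages from peritoneal fluid of C57BL/6 mice 3 days after i.p. thioglycollate; spun 600 × g 10 min, kept in RPMI-1640, non-adherent cells removed at 6 h. 5 × 10^4 cells exposed 4 h at 37°C to peptides, PepO digests or fragments. Fixed in 4% formaldehyde, permeabilised with 0.1% Triton X-100, blocked in 3% BSA. Rabbit anti-LAMP1 (37°C, 1 h), Alexa Fluor 594 secondary, DAPI; confocal imaging.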

ScpC protease [5] = details: cited from earlier work
PepOE513A = experiment: Cleavage of cathelicidins by catalytic site-mutated PepOE513A; type: in vitro ADME, Streptococcus suis; details: 20 μM peptide, 500 nM PepOE513A, PBS, 37°C, 3 hours; SDS-PAGE
Procedure, shortened: as §1

[6] = tested on: S. suis WT, ΔpepO, and CΔpepO strains; experiment: Bactericidal assay, sensitivity of S. suis strains toward cathelicidins; type: cell-based, Streptococcus suis; details: 8 × 10^4 CFU/ml in PBS, peptide 0–4 μM, 37°C, 1 hour, CFU counting on TSA
Procedure, shortened: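 S. suis serotype 2 strain 05ZYH33 (wild type), its ΔpepO mutant and the complemented strain were grown in TSB at 37°C with 5% CO2 to OD600 0.5. Cells were washed twice and resuspended in PBS. After 1 h at 37°C with LL-37 or mCRAMP, samples were serially diluted and plated on TSA to count surviving CFU.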

ApdS = details: cited from earlier work

| Substance | Cleavage by PepO (PepO [3]) | Membrane damage, viable and dead bacteria (SYTO9/PI) (S. suis ΔpepO) | Chemotaxis of neutrophils (chemotaxis index, CI) (Mouse neutrophils) | Lysosome formation (LAMP1) [4] | also measured |
| --- | --- | --- | --- | --- | --- |
| LLGDFFRKSKEKIGKEFKRIVQRIKDFLRNLVPRTES |  |  |  |  | fragment found (aminopeptidase ApdS): 3 AA at the N-terminal; fragment found (PepO [1]): FR-7 (F6-K12); FRKSKEK, major; also recorded: IG-7 (I13-R19); IGKEFKR, major |
| GLLRKGGEKIGEKLKKIGQKIKNFFQKLVPQPEQ |  |  |  |  | not cleaved (ScpC protease [2]): cannot cleave mCRAMP |
| mCRAMP | also cleaved by PepO | the number of dead bacteria was clearly larger than that in the PBS-treated group | chemoattracted mouse neutrophils just as well as LL-37 | facilitated lysosome formation in mouse macrophages | Cleavage by ScpC protease (ScpC protease [5]): cannot cleave mCRAMP |
| LL-37 | the band intensity of LL-37 disappeared | the number of dead bacteria was clearly larger than that in the PBS-treated group | effectively chemoattracted mouse neutrophils | facilitated lysosome formation in mouse macrophages | Cleavage by PepOE513A (PepOE513A): could not cleave LL-37; Resistance of complementary strain CΔpepO [6]: partially restored; Time to cleavage by ApdS (ApdS): in just a few seconds |
